Assay results taken from ChEMBL document CHEMBL4190234, “Design, synthesis and anticancer activity of new monastrol analogues bearing 1,3,4-oxadiazole moiety” (Eur J Med Chem, 2017).

Tests used:
Format in all cases: functional
[1] = tested on: HCT-116; assay: Growth inhibition of human HCT116 cells at 10 uM incubated for 48 hrs by sulforhodamine B assay relative to control; conditions: HCT-116, 48 h, read-out: GI
How it was run: (§1)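 Single-dose screen at 10 μM final: cells in RPMI 1640, 5% FBS, 2 mM L-glutamine, plated 5,000–40,000/well, preincubated 24 h at 37°C, 5% CO2; drug 48 h; adherent cells fixed with 10% TCA, suspension cells with 16% TCA; SRB stain, absorbance 515 nm; percentage growth versus untreated control, with time-zero plates.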

[2] = tested on: 786-0; assay: Growth inhibition of human 786-0 cells at 10 uM incubated for 48 hrs by sulforhodamine B assay relative to control; conditions: 786-0, 48 h, read-out: GI; how it was run: as §1
[3] = tested on: OVCAR-5; assay: Growth inhibition of human OVCAR5 cells at 10 uM incubated for 48 hrs by sulforhodamine B assay relative to control; conditions: OVCAR-5, 48 h, read-out: GI; how it was run: as §1
[4] = tested on: SK-MEL-5; assay: Growth inhibition of human SK-MEL-5 cells at 10 uM incubated for 48 hrs by sulforhodamine B assay relative to control; conditions: SK-MEL-5, 48 h, read-out: GI
How it was run: (§2)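 NCI single-dose screen: cells grown in RPMI 1640 with 5% FBS and 2 mM L-glutamine, plated at 5,000–40,000 cells/well and preincubated 24 h at 37 °C, 5% CO2. Compounds taken from DMSO stock and tested at final 10 µM for 48 h. Cells fixed with TCA, stained with 0.4% SRB, absorbance read at 515 nm. Percentage growth calculated against untreated controls; controls held DMSO at the same dilution.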

[5] = tested on: CCRF-CEM; assay: Growth inhibition of human CCRF-CEM cells at 10 uM incubated for 48 hrs by sulforhodamine B assay relative to control; conditions: read-out: GI; how it was run: as §1
[6] = tested on: NCI-H522; assay: Growth inhibition of human NCI-H522 cells at 10 uM incubated for 48 hrs by sulforhodamine B assay relative to control; conditions: NCI-H522, 48 h, read-out: GI; how it was run: as §1
[7] = tested on: Hs-578T; assay: Growth inhibition of human Hs 578T cells at 10 uM incubated for 48 hrs by sulforhodamine B assay relative to control; conditions: read-out: GI; how it was run: as §1
[8] = tested on: SNB-75; assay: Growth inhibition of human SNB75 cells at 10 uM incubated for 48 hrs by sulforhodamine B assay relative to control; conditions: SNB-75, 48 h, read-out: GI; how it was run: as §2
[9] = tested on: HCC 2998; assay: Growth inhibition of human HCC2998 cells at 10 uM incubated for 48 hrs by sulforhodamine B assay relative to control; conditions: HCC 2998, 48 h, read-out: GI; how it was run: as §1
[10] = tested on: MDA-MB-435; assay: Growth inhibition of human MDA-MB-435 cells at 10 uM incubated for 48 hrs by sulforhodamine B assay relative to control; conditions: MDA-MB-435, 48 h, read-out: GI; how it was run: as §1
[11] = tested on: LOX IMVI; assay: Growth inhibition of human LOXIMVI cells at 10 uM incubated for 48 hrs by sulforhodamine B assay relative to control; conditions: read-out: GI; how it was run: as §1
[12] = tested on: NCI-H460; assay: Growth inhibition of human NCI-H460 cells at 10 uM incubated for 48 hrs by sulforhodamine B assay relative to control; conditions: NCI-H460, 48 h, read-out: GI; how it was run: as §1
[13] = tested on: A498; assay: Growth inhibition of human A498 cells at 10 uM incubated for 48 hrs by sulforhodamine B assay relative to control; conditions: A498, 48 h, read-out: GI; how it was run: as §1
[14] = tested on: HCT-15; assay: Growth inhibition of human HCT15 cells at 10 uM incubated for 48 hrs by sulforhodamine B assay relative to control; conditions: HCT-15, 48 h, read-out: GI; how it was run: as §1
[15] = tested on: RXF 393; assay: Growth inhibition of human RXF393 cells at 10 uM incubated for 48 hrs by sulforhodamine B assay relative to control; conditions: RXF 393, 48 h, read-out: GI; how it was run: as §1
[16] = tested on: HL-60(TB); assay: Growth inhibition of human HL-60(TB) cells at 10 uM incubated for 48 hrs by sulforhodamine B assay relative to control; conditions: HL-60, 48 h, read-out: GI
How it was run: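 Single dose of 10 µM in the NCI ~60-line panel. Cells grown in RPMI 1640 with 5% FBS and 2 mM L-glutamine, plated and pre-incubated 24 h, then exposed 48 h at 37°C under 5% CO2. Suspension cells fixed with TCA (16% final) and stained with sulforhodamine B, A515 read. Reported as percent growth versus untreated control and as GI%.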

[17] = tested on: MCF7; assay: Growth inhibition of human MCF7 cells at 10 uM incubated for 48 hrs by sulforhodamine B assay relative to control; conditions: MCF7, 48 h, read-out: GI; how it was run: as §1
[18] = tested on: UO-31; assay: Growth inhibition of human UO31 cells at 10 uM incubated for 48 hrs by sulforhodamine B assay relative to control; conditions: UO-31, 48 h, read-out: GI; how it was run: as §2
[19] = tested on: HOP-92; assay: Growth inhibition of human HOP92 cells at 10 uM incubated for 48 hrs by sulforhodamine B assay relative to control; conditions: HOP-92, 48 h, read-out: GI; how it was run: as §1
[20] = tested on: NCI-H322M; assay: Growth inhibition of human NCI-H322M cells at 10 uM incubated for 48 hrs by sulforhodamine B assay relative to control; conditions: read-out: GI; how it was run: as §1
[21] = tested on: TK-10; assay: Growth inhibition of human TK10 cells at 10 uM incubated for 48 hrs by sulforhodamine B assay relative to control; conditions: TK-10, 48 h, read-out: GI; how it was run: as §2
[22] = tested on: M14; assay: Growth inhibition of human M14 cells at 10 uM incubated for 48 hrs by sulforhodamine B assay relative to control; conditions: M14, 48 h, read-out: GI; how it was run: as §1
[23] = tested on: HT-29; assay: Growth inhibition of human HT-29 cells at 10 uM incubated for 48 hrs by sulforhodamine B assay relative to control; conditions: HT-29, 48 h, read-out: GI; how it was run: as §1
[24] = tested on: SF-268; assay: Growth inhibition of human SF268 cells at 10 uM incubated for 48 hrs by sulforhodamine B assay relative to control; conditions: SF-268, 48 h, read-out: GI; how it was run: as §2
[25] = tested on: KM12; assay: Growth inhibition of human KM12 cells at 10 uM incubated for 48 hrs by sulforhodamine B assay relative to control; conditions: KM12, 48 h, read-out: GI; how it was run: as §1
[26] = tested on: OVCAR-4; assay: Growth inhibition of human OVCAR4 cells at 10 uM incubated for 48 hrs by sulforhodamine B assay relative to control; conditions: OVCAR-4, 48 h, read-out: GI; how it was run: as §1
[27] = tested on: COLO 205; assay: Growth inhibition of human COLO205 cells at 10 uM incubated for 48 hrs by sulforhodamine B assay relative to control; conditions: COLO 205, 48 h, read-out: GI; how it was run: as §1
[28] = tested on: SF-295; assay: Growth inhibition of human SF295 cells at 10 uM incubated for 48 hrs by sulforhodamine B assay relative to control; conditions: SF-295, 48 h, read-out: GI; how it was run: as §2
[29] = tested on: MOLT-4; assay: Growth inhibition of human MOLT4 cells at 10 uM incubated for 48 hrs by sulforhodamine B assay relative to control; conditions: MOLT-4, 48 h, read-out: GI; how it was run: as §1
[30] = tested on: IGROV-1; assay: Growth inhibition of human IGROV1 cells at 10 uM incubated for 48 hrs by sulforhodamine B assay relative to control; conditions: IGROV-1, 48 h, read-out: GI; how it was run: as §1

CCOC(=O)C1=C(C)NC(SCc2nnc(-c3ccc(Cl)cc3)o2)=NC1c1ccc(Br)cc1 (stereo not given)
inhibition of growth at 10 µM [1]: 51.4% | inhibition of growth at 10 µM [2]: 15.1% | inhibition of growth at 10 µM [3]: < 10% | inhibition of growth at 10 µM [4]: 48.6% | inhibition of growth at 10 µM [5]: 56.6% | inhibition of growth at 10 µM [6]: 32.4% | inhibition of growth at 10 µM [7]: 12.9% | inhibition of growth at 10 µM [8]: 32.3% | inhibition of growth at 10 µM [9]: < 10% | inhibition of growth at 10 µM [10]: 34.9% | inhibition of growth at 10 µM [11]: 25.1% | inhibition of growth at 10 µM [12]: 19.6% | inhibition of growth at 10 µM [13]: 26.8% | inhibition of growth at 10 µM [14]: 34.9% | inhibition of growth at 10 µM [15]: 25% | inhibition of growth at 10 µM [16]: 77.5% | inhibition of growth at 10 µM [17]: 55.2% | inhibition of growth at 10 µM [18]: 47.6% | inhibition of growth at 10 µM [19]: 42.2% | inhibition of growth at 10 µM [20]: 13.6% | inhibition of growth at 10 µM [21]: 20.1% | inhibition of growth at 10 µM [22]: 26% | inhibition of growth at 10 µM [23]: 21.3% | inhibition of growth at 10 µM [24]: 13.3% | inhibition of growth at 10 µM [25]: 24% | inhibition of growth at 10 µM [26]: 30.4% | inhibition of growth at 10 µM [27]: 22.4% | inhibition of growth at 10 µM [28]: 26.4% | inhibition of growth at 10 µM [29]: 91.7% | inhibition of growth at 10 µM [30]: 34.5%
